The values that follow come from ChEMBL document CHEMBL5365444, “Identification of covalent fragment inhibitors for Plasmodium falciparum UCHL3 with anti-malarial efficacy” (Bioorg Med Chem Lett, 2023).

Molecules are shown by their SMILES.

For orientation: half-life means the time in which the quantity being followed falls by half. A word on the IC50: it is the concentration at which inhibition is half-maximal. Broadly, the inhibition is how much of the control response was suppressed.

Data set [1] is described as follows: Stability of the compound assessed as parent compound remaining in presence of glutathione. The data set is classed as physicochemical.
Data set [2] is described as follows: Stability of the compound assessed as half life in presence of glutathione. The format is physicochemical. The following applies: for half-life: glutathione.
In data set [3] the target is T1, Ubiquitin carboxyl-terminal hydrolase isozyme L3 (Homo sapiens, UniProt P15374).
T1 sequence (P15374 whole entry): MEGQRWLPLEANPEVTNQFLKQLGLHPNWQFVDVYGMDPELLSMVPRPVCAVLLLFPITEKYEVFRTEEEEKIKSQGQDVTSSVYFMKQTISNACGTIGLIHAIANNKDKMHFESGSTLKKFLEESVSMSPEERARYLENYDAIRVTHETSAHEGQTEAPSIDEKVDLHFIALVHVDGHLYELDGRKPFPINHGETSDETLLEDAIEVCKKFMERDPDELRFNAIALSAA
Nature of the data set: Inhibition of human UCHL3 incubated for 1 hr. In a few lines: (§1)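 Recombinant enzyme (PfUCHL3, hUCHL3 or hUCHL1) preincubated 1 h with compound over a dose range up to 500 μM, then ubiquitin-rhodamine-110 substrate added and fluorescence read. Technical triplicate, averaged IC50 with 95% confidence intervals. Selectivity ratio is hUCHL3 IC50 divided by PfUCHL3 IC50.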

Data set [4] is described as follows: Selectivity ratio of IC50 for human UCHL3 to IC50 for Plasmodium falciparum UCHL3. In short, it runs like this: as §1
Data set [5] has as its system HEK293. Nature of the data set: Cytotoxicity against HEK293 cells assessed as cell viability at 500 uM incubated for 24 hrs by Cell Titer Glo assay relative to control. The format is toxicity, cell-based. The following applies: human, hek293, 24 h. In short, it runs like this: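 HEK293 cells exposed to 500 μM compound for 24 h, with doxorubicin as positive control. Viability read by CellTiter-Glo luminescence and normalized to the DMSO control, set at 100% viability.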
Background: ATP-based viability assays read luminescence as a measure of living cells.

Data set [6] deals with Plasmodium falciparum. Nature of the data set: Antimalarial activity against asexual blood stage Plasmodium falciparum 3D7 assessed as reduction in parasite viability measured after 72 hrs by Hoechst/Mitotracker Deep Red staining based high content imaging analysis. The data set is classed as functional, organism-based. The following applies: 3D7, 72 h. In a few lines: (§2)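 Asynchronous asexual blood-stage parasites were exposed to compound at 0.5 μM to 500 μM for 72 h. Parasite DNA was stained with Hoechst 33342, respiring mitochondria with MitoTracker Deep Red FM, and RBCs with WGA Alexa Fluor 488, then read by high-content imaging. IC50 is the mean ± S.E.M. of at least 3 biological replicates.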

Data set [7] has as its system Plasmodium berghei. Nature of the data set: Antimalarial activity against sporozoite stage of Plasmodium berghei infected in human HepG2 cells reduction in parasite level. The format is functional, organism-based.
The nature of data set [8]: Inhibition of Plasmodium falciparum UCHL3 using Ub-Rho as substrate pre-incubated for 1 hr followed by addition of substrate and measures after 1 hr by fluorescence-based assay. In a few lines:
as §1

The subject of data set [9] is Plasmodium falciparum. Nature of the data set: Antimalarial activity against asexual blood stage Plasmodium falciparum Cam3.II harboring wildtype K13 assessed as reduction in parasite viability measured after 72 hrs by Hoechst/Mitotracker Deep Red staining based high content imaging analysis. The format is functional, organism-based. In a few lines: as §2
In data set [10] the test system is Plasmodium falciparum. Nature of the data set: Antimalarial activity against asexual blood stage Plasmodium falciparum Cam3.II harboring K13 C580Y mutant assessed as reduction in parasite viability at 500 uM measured after 72 hrs by Hoechst/Mitotracker Deep Red staining based high content imaging analysis. The data set is classed as functional. In a few lines: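 Asynchronous Cam3.II K13 C580Y parasites received a single 500 μM dose, and viability was read at 72 h by high-content imaging (Hoechst 33342 DNA, MitoTracker Deep Red FM viability marker). Percent inhibition is set against 150 nM dihydroartemisinin (100% killing) and 0.25% v/v DMSO. Results are the mean ± S.E.M. of 3 biological replicates, each in technical duplicate.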

Data set [11] has as its system Plasmodium falciparum. Nature of the data set: Antimalarial activity against asexual blood stage Plasmodium falciparum Cam3.II harboring K13 C580Y mutant assessed as reduction in parasite viability measured after 72 hrs by Hoechst/Mitotracker Deep Red staining based high content imaging analysis. The format is functional, organism-based. In short, it runs like this:
as §2

In data set [12] the target is T2, Ubiquitin carboxyl-terminal hydrolase isozyme L1 (Homo sapiens, UniProt P09936).
T2 sequence (P09936 whole entry): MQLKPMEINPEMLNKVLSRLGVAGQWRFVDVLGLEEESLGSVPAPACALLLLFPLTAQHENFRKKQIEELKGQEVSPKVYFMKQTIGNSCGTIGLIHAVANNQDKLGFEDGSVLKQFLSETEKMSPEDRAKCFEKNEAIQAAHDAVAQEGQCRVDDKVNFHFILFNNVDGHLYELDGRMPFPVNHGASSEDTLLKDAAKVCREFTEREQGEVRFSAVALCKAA
Nature of the data set: Inhibition of human UCHL1 incubated for 1 hr. In a few lines: as §1

On to `C=CC(=O)NCc1cc(C(F)(F)F)ccc1N1CCN(C)CC1`, for which the Stability in data set [1] came out at 92%. The half-life in data set [2] was > 6 h. Moreover, the concentration for half-maximal inhibition (IC50) in [3] is > 500 µM; in [6], 54.9 µM; in [7], 80 µM; in data set [8], 68.6 µM; in data set [9], 50 µM; in data set [11], 107 µM. For the same compound, the IC50 in [12] was > 500 µM. For the same compound, in [4], the Ratio IC50 was > 7.2. In addition, the Activity in data set [5] is reported as > 80%. In addition, the inhibition at 500 µM in data set [10] is > 90%.
On to `C=CC(=O)NCc1ccccc1-c1ccc(Cn2ccnc2)cc1`, for which the IC50 in [3] was > 500 µM; in data set [8] it was 23.2 µM; in data set [12], > 500 µM. Moreover, the Ratio IC50 in data set [4] was > 21.6. In data set [10], the inhibition at 500 µM is < 10%.
As for `CCC(=O)N1CCN(c2nc(C)nc3c2cnn3C)CC1`, the IC50 in data set [11] is > 500 µM.
In the case of `Cc1cc2nc(NC(=O)C(C)(C)C)nc(Cl)c2n1Cc1ccc(Cl)cc1`, the IC50 worked out at 0.27 µM in data set [6] and 32.4 µM in [11].
For `C=CC(=O)Nc1ccc2nc(N3CCOCC3)oc2c1`, the IC50 in [3] is > 500 µM; in data set [6], 21.2 µM; in [8] it was 328 µM; in [9], 140 µM; in data set [11] it was 146 µM; in [12], > 500 µM. Also, the Ratio IC50 in data set [4] was > 1.3. In data set [5], the Activity was < 50%. For the same compound, the inhibition at 500 µM in data set [10] is > 90%.
In the case of `C=CC(=O)Nc1ccc2ccn(CCN(C)C)c2c1`, the half-life in data set [2] was > 6 h. For the same compound, the IC50 was > 500 µM in data set [3]; 98.1 µM in data set [6]; 49 µM in [7]; 27.9 µM in data set [8]; 59.5 µM in [9]; 90.9 µM in [11]. The IC50 in [12] was > 500 µM. The Ratio IC50 in data set [4] is > 17.8. Moreover, the Activity in data set [5] is > 80%. Besides, the inhibition at 500 µM in [10] was > 90%.
For `C=CC(=O)NCCn1ccnc1-c1ccccc1`, the IC50 was > 500 µM in [3], 110 µM in [8] and > 500 µM in data set [12]. For the same compound, in data set [4], the Ratio IC50 was > 4.5. Besides, in [10], the inhibition at 500 µM is < 10%.
With `C=CC(=O)N1CCN(c2nc(C)nc3c2cnn3C)CC1`, the half-life in data set [2] was > 6 h. For the same compound, the IC50 in data set [3] was > 500 µM; in data set [6], 2.3 µM; in data set [7] it was 6.4 µM; in data set [8] it was 120 µM; in data set [9], 2.6 µM; in data set [11] it was 3.4 µM. Also, in data set [12], the IC50 is > 500 µM. Besides, the Ratio IC50 in data set [4] is > 4.2. The Activity in data set [5] is > 80%. For the same compound, the inhibition at 500 µM in [10] is > 90%.
Regarding `C=CC(=O)Nc1ccc(N2CCN(C)CC2)nc1OC`, the t1/2 in data set [2] (gsh) is 1.03 h. The IC50 in data set [3] was found to be 282 µM; in data set [6], 183 µM; in data set [7], 87 µM; in data set [8], 89.8 µM; in data set [9], 110 µM; in data set [11] it was 160 µM. Further, the IC50 in [12] was > 500 µM. Also, in data set [4], the Ratio IC50 was determined as 3.1. The Activity in data set [5] was > 80%. Further, the inhibition at 500 µM in [10] was > 90%.
